According to ChEMBL document CHEMBL1146022, “Replacement of the metabolically labile methyl esters in the alkenyldiarylmethane series of non-nucleoside reverse transcriptase inhibitors with isoxazolone, isoxazole, oxazolone, or cyano substituents” (J Med Chem, 2006):

Key:
[1] = tested on: Human immunodeficiency virus 1; experiment: Antiviral activity against HIV1 3B in MT4 cells by MTT assay; format: functional, organism-based; conditions: Human immunodeficiency virus 1, 3B
How it was run: (§1)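 MT-4 cells infected with HIV-1 IIIB or HIV-2 ROD; protection from virus-induced cytopathicity read by MTT assay. EC50 taken as the concentration giving 50% inhibition of cytopathicity.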

MT4 = experiment: Cytotoxicity against mock-infected MT4 cells; format: functional; conditions: Homo sapiens
[2] = tested on: Human immunodeficiency virus 2; experiment: Antiviral activity against HIV2 ROD in MT4 cells by MTT assay; format: functional, organism-based; conditions: Human immunodeficiency virus 2, ROD; how it was run: as §1
[3] = molecular target: Human immunodeficiency virus type 1 reverse transcriptase (Human immunodeficiency virus 1, UniProt Q72547); experiment: Inhibition of recombinant HIV1 reverse transcriptase measured as inhibition of incorporation of [32P]GTP in rCDG primer; format: functional
How it was run: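 Purified recombinant HIV-1 RT p66/p51 heterodimer. Polymerase activity followed as [32P]GTP incorporation on poly(rC)/oligo(dG) homopolymer template-primer. IC50 taken from inhibition of incorporation.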

[4] = tested on: Human immunodeficiency virus 1; experiment: Antiviral activity against HIV1 RF in CEM-SS cells by MTS cytoprotection assay; format: functional, organism-based; conditions: Human immunodeficiency virus 1, RF
How it was run: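 CEM-SS cells infected with HIV-1 RF; cytoprotection against viral cytopathic effect read by MTS assay. EC50 taken as the concentration giving 50% inhibition of cytopathicity.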

[5] = Half life in rat plasma; format: ADME
How it was run: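 In vitro hydrolytic stability in rat plasma, with 1,1-diphenylethylene or benzophenone as internal standard. Half-life reported in minutes with SD.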

CEM-SS = experiment: Cytotoxicity against mock-infected CEM-SS cells; format: functional; conditions: Homo sapiens

SMILES | IC50 [3] | half-life [5] | EC50 [1] | CC50 (MT4) | EC50 [2] | EC50 [4] | CC50 (CEM-SS)
COC(=O)CCCC=C(c1cccc(C#N)c1)c1cc(C)c2oc(=O)n(C)c2c1 | 26.4 µM | 1.18 min | > 54.2 µM | 54.2 µM | > 54.2 µM | > 100 µM | 12.9 µM
COC(=O)CCC/C=C(/c1ccc(C#N)cc1)c1cc(C)c2oc(=O)n(C)c2c1 | 1.2 µM |  | 1.49 µM | 51 µM | > 51 µM | 0.59 µM | 21.9 µM
COC(=O)CCC/C=C(/c1cccc(C#N)c1)c1cc(C)c2oc(=O)n(C)c2c1 | 2.8 µM |  |  |  |  | 1.73 µM | 11.5 µM
COC(=O)CCC/C=C(\c1cccc(C#N)c1)c1cc(C)c(OC)c(C(=O)OC)c1 | 0.54 µM | 1.32 min | 0.47 µM | 10.6 µM | > 10.6 µM | 0.46 µM | 10.9 µM

Second part, led by results:

IC50 [3] | half-life [5] | SMILES | EC50 [1] | CC50 (MT4) | EC50 [2] | EC50 [4] | CC50 (CEM-SS)
49.2 µM | 0.46 min | COC(=O)CCC/C=C(/c1cc(C)c2on(C)c(=O)c2c1)c1cc(C)c2oc(=O)n(C)c2c1 | 4.49 µM | 36.5 µM | > 36.5 µM | 1.79 µM | 11.1 µM
9.86 µM | 22.1 min | COC(=O)c1cc(/C(=C\CCN2CCOC2=O)c2cc(C)c3on(C)c(=O)c3c2)cc(C)c1OC |  |  |  | 2.7 µM | 16.3 µM
49.6 µM |  | COC(=O)CCCC=C(c1cccc(C#N)c1)c1cc(C)c2on(C)c(=O)c2c1 |  |  |  | > 100 µM | 14 µM
2 µM | 1.85 min | COC(=O)CCC/C=C(\c1cc(C)c(OC)c(C(=O)OC)c1)c1cc(C)c2on(C)c(=O)c2c1 | 3.1 µM | 27.1 µM | > 27.1 µM | 1.1 µM | > 5 µM
0.02 µM |  | COC(=O)CCC/C=C(/c1cc(C)c(OC)c(C(=O)OC)c1)c1cc(C)c2oc(=O)n(C)c2c1 | 0.09 µM |  |  | 0.03 µM | 
7.6 µM | > 1440 min | COc1noc2c(C)cc(/C(=C\CCN3CCOC3=O)c3cc(C)c4on(C)c(=O)c4c3)cc12 | > 1.12 µM | 1.12 µM | > 1.12 µM | > 9.91 µM | 1.54 µM
